Compound activity deposited in PubChem BioAssay by The Scripps Research Institute Molecular Screening Center.
Compounds with a hit are over-represented: about 4.5% of the library has one in this group of screens.
OX1R antag-1: blocks the human orexin 1 receptor | O43613 | OX1R-expressing cells, FRET antagonist read-out | inhibition, % at 6.6 µM | hit rate 1.8% among 330,000; in the data active = inhibition mostly above about 38%, no sharp cut-off; inactive = mostly below about 40%
Target sequence (O43613 whole entry, looked up): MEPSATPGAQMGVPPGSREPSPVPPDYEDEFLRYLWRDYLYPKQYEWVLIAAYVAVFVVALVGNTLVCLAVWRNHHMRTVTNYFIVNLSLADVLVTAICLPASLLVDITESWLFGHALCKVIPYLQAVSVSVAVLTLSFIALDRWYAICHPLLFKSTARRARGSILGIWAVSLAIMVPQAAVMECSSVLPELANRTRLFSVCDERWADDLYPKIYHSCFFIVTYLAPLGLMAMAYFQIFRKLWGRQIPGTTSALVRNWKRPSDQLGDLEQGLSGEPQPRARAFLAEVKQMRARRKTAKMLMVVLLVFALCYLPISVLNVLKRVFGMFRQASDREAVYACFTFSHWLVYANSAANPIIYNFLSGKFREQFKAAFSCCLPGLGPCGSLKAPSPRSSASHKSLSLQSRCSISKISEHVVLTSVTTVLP
OX1R antag-2: human HCRTR1 antagonism; O43613; CHO/OX1R cells, Fluo-8 calcium fluorescence, orexin A; hit rate 0.43% among 330,000; AID 434989; inhibition, % at 5 µM;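 active = inhibition above its plate's threshold, mean inhibition of all tested compounds on the plate plus 3 SD, cut at about 37% in these data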
TAAR1 agonist: agonists of human TAAR1; hit rate 0.99% among 360,000; Q96RJ0; activation, % at 3 µM; CHO RD-HGA16 TAAR1, Fluo-8 calcium fluorescence; vehicle wells 0%, saturating PEA agonist 100%; AID 624467;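 active = activation above the mean activation of all test compounds in the run plus 3 SD, cut at about 38% in these data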
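Benchmarks: low control DMSO, high control PEA (EC100); System: CHO RD-HGA16 cells carrying human TAAR1 plus Gα16; Detection: Fluo-8 fluorescence, 5 s baseline then 140 s kinetic read; Schedule: 17-24 h plating, Fluo-8 75 min 37 °C, 30 min RT; Read-out basis: % activation from peak over basal fluorescence ratio, DMSO-to-PEA scaled.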
GPR7 antagonist: human neuropeptides B/W receptor 1 antagonism; P48145; GPR7-expressing cells, fluorescence antagonist assay; inhibition, % at 4.4 µM; hit rate 1.1% among 290,000; AID 1861; in the data active = inhibition above about 16%, passing the limit was not always enough;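 also: cells stimulated with the agonist NPW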
Target sequence (P48145 whole entry, looked up): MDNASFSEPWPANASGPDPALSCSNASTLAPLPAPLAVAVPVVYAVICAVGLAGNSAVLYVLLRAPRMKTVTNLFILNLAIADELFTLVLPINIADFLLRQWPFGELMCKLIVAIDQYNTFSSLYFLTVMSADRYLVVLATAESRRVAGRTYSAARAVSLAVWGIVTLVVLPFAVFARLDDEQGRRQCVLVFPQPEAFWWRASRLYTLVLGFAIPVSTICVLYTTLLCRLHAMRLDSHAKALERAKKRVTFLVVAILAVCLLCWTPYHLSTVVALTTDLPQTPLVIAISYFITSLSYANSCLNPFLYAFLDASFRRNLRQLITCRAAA
TAAR1 antagonist: antagonists of human TAAR1; Q96RJ0; CHO RD-HGA16 TAAR1, Fluo-8 calcium fluorescence, antagonist; inhibition, % at 3 µM; hit rate 1.5% among 360,000; AID 624466;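 active = inhibition above a per-plate cutoff, the mean inhibition of test compounds on that plate plus 3 SD, cut at about 49% in these data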
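Test system: CHO RD-HGA16 cells bearing hTAAR1 | Reagent: β-PEA, EC80 | Compound dosing: 3 µM, single point | Schedule: Dye loading 75 min at 37 °C, then 30 min room temperature | Signal: Calcium fluorescence with Fluo-8 | Evaluation: Percent inhibition of PEA-evoked calcium signal, max/basal emission ratio | Control set: DMSO-only wells and EC80 β-PEA-stimulated wells | Repeats: Singlicate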
CHO parental Ca: counter-screen for OX1R antagonists: effect in parental CHO cells | hit rate 0.63% among 330,000 | AID 463079 | inhibition, % at 5.6 µM | parental CHO-K1, ATP-induced calcium, Fluo-8 fluorescence;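 active = inhibition above that plate's mean sample inhibition plus 3 SD, cut at about 26% in these data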
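Assay system: parental CHO cells; Read-out basis: percent inhibition of ATP-evoked calcium rise, normalized to controls; Benchmarks: ATP and no-ATP DMSO wells; Compound dosing: single nominal dose of 5.6 µM per compound; Signal: Fluo-8 calcium dye fluorescence; Also added: ATP as calcium-mobilizing challenge; Repeats: singlicate.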
OX1R Ca confirm: OX1R (human) antagonism, confirmed; shares compounds with OX1R antag-2; CHO/OX1R cells, orexin A calcium Fluo-8 fluorescence; inhibition, % at 5 µM; hit rate 38% among 1,100; AID 492963; in the data active = inhibition above about 29%
CHO Ca counter: signal in parental CHO cells, OX1R antagonist counter-screen. inhibition, % at 5.6 µM. hit rate 9.3% among 1,100. shares compounds with OX1R antag-2. parental CHO-K1, ATP-induced calcium, Fluo-8 fluorescence;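 active = inhibition above a per-plate limit, the mean inhibition of that plate's test compounds plus 3 SD, cut at about 25% in these data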
OX1R HTRF conf: OX1R (human) antagonism, HTRF confirmed; hit rate 49% among 1,800; OX1R-expressing cells, HTRF antagonist assay; inhibition, % at 6.6 µM; shares compounds with OX1R antag-1; in the data active = inhibition above about 55%;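 also: CHO cells expressing OX1R stimulated with orexin A at about EC80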
CHO-K1 HTRF cnt: counter-screen: parental CHO-K1 HTRF response. shares compounds with OX1R antag-1. parental CHO-K1 cells, HTRF counterscreen. inhibition, % at 6.6 µM. hit rate 48% among 1,800. AID 493232; in the data active = inhibition above about 17%
nonsel antag count: nonselective antagonism, TAAR1 counter-screen. shares compounds with TAAR1 antagonist. counterscreen cell line, calcium fluorescence, antagonist mode. inhibition, % at 3 µM. hit rate 77% among 2,400; in the data active = inhibition above about 22%;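 also: CHO-Ga16 host cells stimulated with ATP at an EC80 level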
TAAR1 antag conf: human TAAR1 antagonism, confirmed; shares compounds with TAAR1 antagonist; TAAR1-expressing cells, fluorescence antagonist read-out; inhibition, % at 3 µM; hit rate 40% among 2,400; in the data active = inhibition above about 49%;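 also: CHO-Ga16 host cells challenged with agonist PEA near its EC80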
Ga16 nonsel ag: counter-screen for TAAR1 antagonists: nonselective Ga16 agonists. hit rate 18% among 2,400. shares compounds with TAAR1 antagonist. activation, % at 3 µM. Ga16-expressing cells, calcium fluorescence, agonist counterscreen; in the data active = activation above about 12%
TAAR1 ag counter: activates human TAAR1 in antagonist counter-screen; AID 651955; activation, % at 3 µM; shares compounds with TAAR1 antagonist; hit rate 2% among 2,400; hTAAR1 cell line, fluorescence activation, agonist mode; in the data active = activation above about 37%;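 also: CHO cells stably expressing TAAR1 with calcium dye readout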
Large screens that a line does not name were inactive (follow-up assays come after a bar, where shown).

COc1cccc(C(=O)Nc2nnc(S(=O)(=O)Nc3cccc(C)c3)s2)c1	OX1R antag-1 89.5 | OX1R Ca confirm 41.4 | CHO Ca counter inactive | OX1R HTRF conf 74.9 | CHO-K1 HTRF cnt inactive
COc1ccccc1OCCCCCc1c(C)n[nH]c1C	none | OX1R Ca confirm inactive | CHO Ca counter inactive
CCOC(=O)c1ccc2nc(NC(=O)c3ccco3)sc2c1	OX1R antag-1 81.4 | OX1R Ca confirm 34.7 | CHO Ca counter inactive | OX1R HTRF conf 86.5 | CHO-K1 HTRF cnt 18.4
COc1ccc(C(=O)NNC(=O)CCC(=O)NNC(=O)c2ccc(OC)cc2)cc1	none
COc1ccc(C(=O)Nc2ccc(Cl)c(S(=O)(=O)Nc3ccccc3OC)c2)cc1	none | OX1R Ca confirm inactive | CHO Ca counter inactive
COc1ccccc1/C=C/C(=O)Nc1ccc(S(=O)(=O)Nc2cc(C)on2)cc1	none
O=C(Nc1cc(Sc2ccccn2)cc([N+](=O)[O-])c1)c1ccc(Cl)cc1	OX1R antag-1 93.6 | OX1R Ca confirm inactive | CHO Ca counter inactive | OX1R HTRF conf inactive | CHO-K1 HTRF cnt inactive
Cc1cccc(C(=O)NC(=S)Nc2ccccc2C(=O)O)c1	none
O=C(CSc1cc(Cl)ccc1Cl)NC1CCCc2ccccc21 (stereo not drawn)	none
Cc1ccc2sc(NC(=O)CSc3nc(C)cc(C)c3C#N)nc2c1	none
Cc1ccc(C)c(N(CC(=O)NC2CCCC2)C(=O)c2oc(C(C)(C)C)cc2C)c1	OX1R antag-1 63.2, OX1R antag-2 94.7 | OX1R Ca confirm 47.2 | CHO Ca counter inactive | OX1R HTRF conf 71.2 | CHO-K1 HTRF cnt inactive
O=C(c1ccncc1)c1ccc(N2CCN(C3CC(=O)N(Cc4ccccc4)C3=O)CC2)cc1 (stereo not drawn)	OX1R antag-1 71, TAAR1 antagonist 51 | OX1R Ca confirm inactive | CHO Ca counter inactive | OX1R HTRF conf inactive | CHO-K1 HTRF cnt inactive | nonsel antag count 26 | TAAR1 antag conf inactive | Ga16 nonsel ag inactive | TAAR1 ag counter inactive
COc1ccc(-c2cc(C(=O)NCc3ccco3)c3ccccc3n2)cc1OC	none (no result: GPR7 antagonist)
Cc1ccccc1CNC(=O)C(=O)NCC1OCCCN1S(=O)(=O)c1cccs1 (stereo not drawn)	none
O=C(N/N=C/C(Br)=C/c1ccccc1)c1cc(-c2ccco2)[nH]n1	OX1R antag-1 73 | OX1R Ca confirm 50 | CHO Ca counter inactive | OX1R HTRF conf 87 | CHO-K1 HTRF cnt inactive
CCC[C@@H](NS(=O)(=O)c1ccc(C)cc1)C(=O)Oc1ccc2c3c(c(=O)oc2c1)CCC3	TAAR1 antagonist 90 | OX1R Ca confirm 39 | CHO Ca counter inactive | nonsel antag count 47 | TAAR1 antag conf 70 | Ga16 nonsel ag inactive | TAAR1 ag counter inactive
COc1cccc(CN(Cc2ccco2)S(=O)(=O)c2ccc(S(=O)(=O)NCc3ccccc3)cc2)c1OC	OX1R antag-1 60, OX1R antag-2 70 | OX1R Ca confirm 40 | CHO Ca counter inactive | OX1R HTRF conf 84 | CHO-K1 HTRF cnt inactive
CCOc1ccc(CN2CCC(Cc3ccccc3)CC2)cc1	none
Cc1nc2c(ccc3nc(NC(=O)Cc4cccc5ccccc45)sc32)s1	OX1R antag-1 90.3, OX1R antag-2 56.2 | OX1R Ca confirm 63.6 | CHO Ca counter inactive | OX1R HTRF conf 89.9 | CHO-K1 HTRF cnt inactive
CC(C)(C)C(=O)Nc1sc2c(c1-c1nc3ccccc3[nH]1)CCCC2	OX1R antag-1 55.8, OX1R antag-2 79.6 | OX1R Ca confirm inactive | CHO Ca counter inactive | OX1R HTRF conf 55.6 | CHO-K1 HTRF cnt inactive
Cn1cc(/C=C(\C#N)C(=O)Nc2ccccc2O)c2ccccc21	OX1R antag-1 68, OX1R antag-2 57 (no result: TAAR1 agonist, TAAR1 antagonist) | OX1R Ca confirm 57 | CHO Ca counter inactive | OX1R HTRF conf 89 | CHO-K1 HTRF cnt inactive
COC(=O)c1cc2c(c3c4ccccc4n(S(=O)(=O)c4ccc(OC)cc4)c13)C(=O)N(Cc1ccc(N(C)C)cc1)C2	none (no result: OX1R antag-1, OX1R antag-2, GPR7 antagonist, CHO parental Ca)
NC(=O)c1c(NC(=O)c2cc3ccccc3o2)sc2c1CCC2	OX1R antag-1 105.7 | OX1R Ca confirm inactive | CHO Ca counter inactive | OX1R HTRF conf 85.0 | CHO-K1 HTRF cnt inactive
COc1ccc(CCNc2cc(=O)[nH]c(N)n2)cc1	OX1R antag-1 86.1, OX1R antag-2 76.0 (no result: TAAR1 agonist, TAAR1 antagonist) | OX1R Ca confirm inactive | CHO Ca counter inactive | OX1R HTRF conf 55.3 | CHO-K1 HTRF cnt inactive
CCCCNC(=O)CCC(=O)NNc1nc2ccccc2c2nc(-c3ccccc3)nn12	OX1R antag-1 76.9 | OX1R Ca confirm 33.2 | CHO Ca counter inactive | OX1R HTRF conf 92.2 | CHO-K1 HTRF cnt inactive
COc1cccc(OC)c1C(=O)Nc1cccc(-n2cnnn2)c1	OX1R antag-1 88 | OX1R Ca confirm inactive | CHO Ca counter inactive | OX1R HTRF conf 80 | CHO-K1 HTRF cnt inactive
O=[N+]([O-])c1ccc(N/N=C/c2ccccc2O)cc1	TAAR1 antagonist 79 | OX1R Ca confirm inactive | CHO Ca counter inactive | nonsel antag count 27 | TAAR1 antag conf 84 | Ga16 nonsel ag inactive | TAAR1 ag counter 52
Cc1onc(-c2ccccc2)c1C(O)c1ccc(F)cc1 (stereo not drawn)	none
CC(=O)Nc1ccc(S(=O)(=O)N2C(C)CCCC2C)cc1 (stereo not drawn)	none
